Source: the EternaBench riboswitch data

System: MS2 coat protein
Test: apparent Kd, MS2 coat protein; higher = weaker binding; RNA-MaP array; FMN 200 µM where present
Procedure, shortened: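 The apparent Kd is reported as the median of filtered per-cluster binding-curve fits. To get these curves, designs transcribed by stalled E. coli RNA polymerase on Illumina sequencing-chip clusters were titrated with SNAP-549-labelled MS2 coat protein from 0.7 or 1.5 nM, doubling to 3 µM. Titrations were run without and then with constant ligand in 100 mM Tris-HCl pH 7.5, 80 mM KCl, 4 mM MgCl2, BSA, DTT, yeast tRNA and Tween-20, and green signal was normalised to red-channel RNA signal and control-cluster median Fmax.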

[1] = designed as: OFF switch for flavin mononucleotide, no ligand
[2] = ligand present: flavin mononucleotide, designed as: OFF switch for flavin mononucleotide
[3] = designed as: ON switch for flavin mononucleotide, no ligand
[4] = ligand present: flavin mononucleotide, designed as: ON switch for flavin mononucleotide

| Sequence | apparent Kd [1] [nM] | apparent Kd [2] [nM] | apparent Kd [3] [nM] | apparent Kd [4] [nM] |
| --- | --- | --- | --- | --- |
| GAGAUGUGAGGAUAUCUAGACCGCGGAAGAGCUGCGGUCCGAGAGAAGGCACAUGAGGAUCACCCAUGUGAUGA | 46.2 | 145 |  |  |
| GAGCGAAAGCUCAAUGUCGAUAGCAGAAGGACAUGAAUAACAUGAAUAACAUGAGGAUCACCCAUGUAGGAUAUGCUAUCGACU | 11.1 | 108 |  |  |
| GAGCGAAAGCUCAAUGUCGAUAGCAGAAGGACAUGUAAAACCAUGAAAACAUGAGGAUCACCCAUGUAGGAUAUGCUAUCGACU | 9.7 | 95.8 |  |  |
| GAGCUAUGAGGAUAUGCAUAUAUACGGUUUCGUGUGGUACUACAUGAGGAUCACCCAUGUAGAAGGCGUGGCUG | 17.7 | 15.1 |  |  |
| GAGGACUGAAUAAUAAGUAGAAAUACAUGAGGAUCACCCAUGUAGGAUAUCGUCAGGAAUACUGACGAGAAGGACAUACAGUCC | 14.1 | 18.1 |  |  |
| GAGGACUGUAAAUUAACUCAAAUACAUGAGGAUCACCCAUGUAAGGAUAUCGUCAGGAAUACUGACGAGAAGGUACAUCAGUCC | 14.4 | 20 |  |  |
| GAGGAUUUUUAGCUGACAUGAGGAUCACCCAUGUCUUGACCCAGAAGGGCGUGGGAUUCCCAACCGCAGGAUAUGGAUAGUCGG |  |  | 64.8 | 35.7 |
| GAGGGUUAAGGAUAUACAUGAGGAUCACCCAUGUAUGGCAAGCCAUAAUCCUCAUUAAGUAGAAGGUAACCUUC | 11.7 | 15.3 |  |  |
| GAGUAGAUAGCAGGAUAUCUAUUUCCUACAUGAGGAUCACCCAUGUAGAUGAUCACCCAUGUAAAGGAGAAGGGCUAUCUAUUC |  |  | 355 | 160 |
| GAGUGACACCAGAAGGGCCAGGAAAGAACACUGGUAGGAUAUGGAGCGCCCUCGUAACGACCGACAUGAGGAUCACCCAUGUCC |  |  | 117 | 28.1 |
| GAGUGACAUGAGGAUCACCCAUGUGAGGAUAUCGGACGGACCUUGUUAGCUUCCGCCGCGAGAAGGCACAUCGG | 208 | 34.5 |  |  |
| GAUAGGACAGAGAAGGACAUAGCUAGAGAUACUAGCAUACGAACCUUUACAUGAGGAUCACCCAUGUAGGAUAUCUGUCCUAUC | 5.43 | 6.78 |  |  |
| GAUAGGACAGAGAAGGACAUAGCUAGAGAUACUAGCAUAUGAACCUUCACAUGAGGAUCACCCAUGUAGGAUAUCUGUCCUAUC | 3.51 | 3.96 |  |  |
| GAUCAACAUGAGGAUCACCCAUGUGAGGAUAUGAUACUAUGUACUUCGGUACAUAGUAUCAGAAGGCACAUAAA | 67.9 | 218 |  |  |
| GAUCAACAUGAGGAUCACCCAUGUGAGGAUAUGAUACUAUGUACUUCGGUACAUAGUAUCAGAAGGCACUAGGA | 65.6 | 192 |  |  |
| GAUCCUUCUGUUAGGAUAUGCUUUGGGCUUCCGCAGCAGAAGGAACAUGAGGAUCACCCAUGUUCGAUGCCGUC | 60.4 | 59.9 |  |  |
| GAUCUCGUCUAGAAGGUGUAAUAUAUAGUAGUACAAGGAUAUAGACAUGAGGAUCACCCAUGUCGUGCCUGGGCUCAUCUUAAA | 5.92 | 7.64 |  |  |
| GAUGGCGUCCAAGGAUAUCCUGACCGUUAACAUGAGGAUCACCCAUGUUGCCUAAAGGCGGCAUAGGAGAAGGUGGUACUCUGA |  |  | 111 | 155 |
| GAUGUAUUCGUAGGAUAUCCGUCGCCACCGUGUGGAGAAGGACGAACAUGAGGAUCACCCAUGUAUCAUGGUGUAGACACUUUC | 142 | 190 |  |  |
| GAUUAACAUGAGGAUCACCCAUGUGAGGAUAUGGACUGGCUCACUUUCCGAUUCGGGUCUAGAAGGCGCAUCUU | 33.5 | 33.2 |  |  |
| GAUUAAUGCAAGGAUAUGCUAUUAAUUUAUUUUGCAGAAGGUGCAACAUGAGGAUCACCCAUGUUGGAGGGUAU | 22.3 | 33.4 |  |  |
| GAUUAAUGCAAGGAUAUGCUAUUAUUUUAUUUUGCAGAAGGUGCAACAUGAGGAUCACCCAUGUUGGAGGGUAU | 19.8 | 29.8 |  |  |
| GAUUACAAGUAAGGAUAUGUAUAUGAAACAUAUACAGAAGGUACAUGAGGAUCACCCAUGUUCUUGCAAAGCGAAUAUGUAAUC | 17.3 | 21 |  |  |
| GAUUCACAUGAGGAUCACCCAUGUGAGGAUAUAGUGCAGGAGGUGAAUGUCCACCUCUCUAGAAGGCACACGGG | 22.3 | 23.6 |  |  |
| GAUUGAAAAGGAUAUACAUGAGGAUCACCCAUGUGCUUCAGCUAGGAGACUAGCAUUGGUAGAAGGUUUUAAUC | 22.2 | 43.9 |  |  |
| GAUUGACAUGAGGAUCACCCAUGUGAGGAUAUCGGCCGGACCUUGUUAGCUUCCACCGCGAGAAGGCACAUCGG | 19.7 | 21.3 |  |  |
| GAUUUCGCAUGAGGAUAUGCUCGCAUUUCAAGAGCAGAAGGUAUGUCAUUAGACAUGAGGAUCACCCAUGUAGUUAAGAUUGAA |  |  | 186 | 34.9 |
| GAUUUCUCAUGAGGAUAUGCUCGCAUUUCAAGAGCAGAAGGUAUGUCAUUAGACAUGAGGAUCACCCAUGUAGUUAAGAUUGAA |  |  | 72 | 44.7 |

| Sequence | apparent Kd [1] [nM] | apparent Kd [2] [nM] | apparent Kd [3] [nM] | apparent Kd [4] [nM] |
| --- | --- | --- | --- | --- |
| GCAAGGCAUGUAGGAUAUCGAGCUCAAAGAGCUCGAGAAGGACAUGAGGAUCACCCAUGUGCUCACAGACAGUGAGCGCCAUGC | 35.4 | 114 |  |  |
| GCAAUGUAAGGAUAUUCGGAGUCCUGCCGGGCAGGUAGGUUGGAGAAGGUACAUGAGGAUCACCCAUGUGAGCC | 48.6 | 170 |  |  |
| GCACAUGAUACAGGAUAUGUUUUGGAUUUUAUAUUCAGUUAUAUAAUAUUUACAGAAGGGUAUACAUGAGGAUCACCCAUGUGC | 61.1 | 30.8 |  |  |
| GCACGAGACUAAGGAUAUGGAGUGUCUACAUUAAACAUGAGGAUCACCCAUGUAGAGAGUACGAUUCAGAAGGUAGAGACGUGC |  |  | 48.6 | 22.1 |
| GCACGAGACUAAGGAUAUGGUGUACCUACAUGAAACAUGAGGAUCACCCAUGUAGUAAGUAUGAUUCAGAAGGUAGAGACGUGC |  |  | 30.4 | 18.3 |
| GCACGGCAUGUAGGAUAUCGAGCGCCGGGCGCUCGAGAAGGACAUGAGGAUCACCCAUGUACUCUCAGUGAGAGAGUGCUGUGC | 18.7 | 31.8 |  |  |
| GCACGGCAUGUAGGAUAUCGAGCGCCGGGCGCUCGAGAAGGACAUGAGGAUCACCCAUGUAUUCUCAGUGAGAGAGUGCUGUGC | 36.1 | 55.9 |  |  |
| GCACGGCAUGUAGGAUAUCGAGCUCCGGGAGCUCGAGAAGGACAUGAGGAUCACCCAUGUGCUCACAGUGAGUGAGCGCUGUGC | 23.9 | 93.5 |  |  |
| GCACUGACAGGAUAUACAUGAGGAUCACCCAUGUGACCCUUAGAGUACUCGCGUACUCGUAGAAGGGUCUGUGC | 36 | 105 |  |  |
| GCACUGGAUGUAGGAUAUCAGGACGAUAAGUCCUGAGAAGGACAUGAGGAUCACCCAUGUAAACUCAACCAGUGCUAUAAUAUA | 15.2 | 22.8 |  |  |
| GCACUUAAAAUUGAACCGUUUCGAACAUGAGGAUCACCCAUGUAGGAUAUGCUAAAAGUUGUGAUGCAGAAGGACAAUAAGUGC | 6.82 | 6.67 |  |  |
| GCAGACGUAGUGAGGAUAUGCUCUACCUCGGUAGAGCAGAAGGCACAUGAGGAUCACCCAUGUGGUUCCUCUGC | 19.1 | 80.9 |  |  |
| GCAGCACUGUUUUACAUGAGGAUCACCCAUGUCGAUUGUUAUGAGGAUAUGCAUCGUAUGAAGAUGCAGAAGGCAUUGUGCUGC |  |  | 8.32 | 5.48 |
| GCAGGCAACGAGAAGGGAGUACAUGAGGAUCACCCAUGUGUCCUCUGCGGCUCAGGAUAUCGCCCUGGGAAAGGUAAGCCUUAA | 39.7 | 176 |  |  |
| GCAGGCUGCUCUGAAGCUACAUUCGAGGAUAUGAUCCAAGACAUGAGGAUCACCCAUGUAGAAGAUCAGAAGGCGAUGGCUAGG |  |  | 89.8 | 9.77 |
| GCAGGCUUCGAGAAGGACAUGAGGAUCACCCAUGUGCGUGUGAAGCAGCCGUGAGGCUGCAUCAUGUAGGAUAUCGGAGUCUGA | 74.5 | 500 |  |  |
| GCAGGCUUCGAGAAGGACAUGAGGAUCACCCAUGUGCGUGUGAAGCAGCCGUGAGGCUGCAUCAUGUAGGAUAUCGGAGUCUGC | 70.8 | 573 |  |  |
| GCAUCACAUGAGGAUCACCCAUGUCUUCGGAGUCGAGGAUAUGGUCACUGUAAACAGUGGCCAGAAGGCGAGGUGC |  |  | 67.6 | 38.3 |
| GCAUCCUGGUAGAAGGGACAUCGGCUGGUAAGCAUCAUCUCCUUCUCACAUGAGGAUCACCCAUGUCAGGAUAUACCAGGACGC | 12.3 | 42.1 |  |  |
| GCAUGACAAAGUCAUGCAUUACGAACAUGAGGAUCACCCAUGUAGGAUAUGCUACUCAAAGAGUAGCAGAAGGACAUGUGUCUU | 32.7 | 158 |  |  |
| GCAUGCAAGUAGAAGGGCAGAUAUUUUGAUACUGCAGGAUAUGCAGAAUCAUAUCCACAUGAUAACAUGAGGAUCACCCAUGUA | 33.7 | 26.1 |  |  |
| GCAUGCAUAGCGAUAUGAUCGAGAGAUCAUGUCGCUAAAUUUAGAAGGACAUGAGGAUCACCCAUGUAGGAUAUGGGAGCAUGC |  |  | 11.7 | 7.72 |
| GCAUGCGAUAAUAUGUCUGAGGGCAGAAGGCACAUGAGGAUCACCCAUGUAACGAUCUCUUCAAGUGAGGAUAUGUGCUCAUUG | 34 | 85.2 |  |  |
| GCAUGGAAAGUGAGGAUAUACCACUGGAUACAGUGGUAGAAGGCACAUGAGGAUCACCCAUGUCUCUACCAUGC | 13.6 | 30.8 |  |  |
| GCAUGGUGAGGAUAUGCAGAAGGGCAACGGUCAUCAUGACUACAUGAGGAUCACCCAUGUAGAAGGCACACAUG | 44.3 | 54.8 |  |  |
| GCAUUGUAAGGAUAUACGUGCAAAGUUUUCGCUGUAAGUCGACAUGAGGAUCACCCAUGUAGAAGGUAUAUGGU | 24 | 24.1 |  |  |
| GCAUUUGAGCAGGAUAUAGCCUGAACAUAAUGGUUAGAAGGGCUCACAUGAGGAUCACCCAUGUGGUGUCCUAA | 12.8 | 36 |  |  |
